Test results from ChEMBL document CHEMBL5331127, “Discovery of ARD-2051 as a Potent and Orally Efficacious Proteolysis Targeting Chimera (PROTAC) Degrader of Androgen Receptor for the Treatment of Advanced Prostate Cancer” (J Med Chem, 2023).

How the values were obtained:
[1] = Volume of distribution at steady state in Beagle dog at 1 mg/kg, iv measured upto 24 hrs by LC-MS/MS analysis; type: ADME, organism-based, Canis lupus familiaris; conditions: in vivo
Summary of the method: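 Male Beagle dogs. IV 1 mg/kg in 10% PEG400 + 90% PBS (pH 8.0); PO 3 mg/kg in 90% PEG400 + 10% Cremophor. Plasma PK to 24 h; F from IV and PO exposure.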

Cytochrome P450 2D6 = Cytochrome P450 2D6 (Homo sapiens, UniProt P10635); experiment: Inhibition of CYP2D6 in human liver microsomes preincubated for 5 mins followed by NADPH addition and measured after 10 mins by LC/MS analysis; type: ADME, Microsome
[2] = Clearance in Beagle dog at 1 mg/kg, iv measured upto 24 hrs by LC-MS/MS analysis; type: ADME, organism-based, Canis lupus familiaris; conditions: in vivo
Summary of the method: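 Male ICR mice (2 mg/kg), male SD rats (1 mg/kg) or male Beagle dogs (1 mg/kg) given a single intravenous dose in 10% PEG400 + 90% PBS adjusted to pH 8.0 with NaOH.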

Cytochrome P450 3A4 = Cytochrome P450 3A4 (Homo sapiens, UniProt P08684); experiment: Inhibition of CYP3A4 in human liver microsomes using […] as substrate preincubated for 5 mins followed by NADPH addition and measured after 5 mins by LC/MS analysis; type: ADME, Microsome
[3] = Metabolic stability in rat plasma assessed as half life at 1 uM measured upto 120 mins by LC-MS/MS analysis; type: ADME, cell-free; conditions: 2 h
Summary of the method: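 Compound at 1 μM final in pre-warmed plasma of each species, 37 °C for up to 2 h. ACN/IS quench at 0, 5, 15, 30, 60 and 120 min; LC/MS. Procaine as reference (benfluorex for rat). t1/2 = 0.693/slope of ln(fraction remaining) versus time.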

[4] = Plasma protein binding in human at 1 uM after 5 hrs by equilibrium dialysis based LC-MS/MS analysis; type: ADME, cell-free
Summary of the method: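 Equilibrium dialysis of pooled plasma of each species spiked at 1 μM against 0.1 M sodium phosphate, pH 7.4. 5 h at 37 °C with shaking at 60 rpm. Both sides matrix-matched, ACN/IS quench, LC/MS. % bound = 100 − (buffer/plasma peak-area ratio × 100); recovery also calculated. Warfarin as reference.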

[5] = Metabolic stability in mouse hepatocytes assessed as half life at 1 uM measured upto 120 mins in presence of NADPH by LC-MS/MS analysis; type: ADME, cell-based, Hepatocyte; conditions: 2 h
[6] = Cmax in Beagle dog at 3 mg/kg, po measured up to 24 hrs by LC-MS/MS analysis; type: ADME, organism-based, Canis lupus familiaris; design: time < 24 hrs, dose 3 mg/kg, route po; conditions: in vivo
Summary of the method: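 Male Beagle dogs dosed orally at 3 mg/kg in 90% PEG400 + 10% Cremophor.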

VCaP = experiment: Growth inhibition in human VCaP cells incubated for 4 days by WST-8 assay; type: functional, cell-based; conditions: 96 h
[7] = molecular target: Voltage-gated inwardly rectifying potassium channel KCNH2 (Homo sapiens, UniProt Q12809); experiment: Inhibition of human ERG expressed in HEK293 cells by whole cell patch clamp assay; type: toxicity, cell-based
Summary of the method: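 Manual whole-cell patch clamp at room temperature on HEK293 cells stably expressing hERG. Compound tested at 3 and 30 μM in duplicate; terfenadine as positive control.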

Chain of Voltage-gated inwardly rectifying potassium channel KCNH2 (Q12809 whole entry): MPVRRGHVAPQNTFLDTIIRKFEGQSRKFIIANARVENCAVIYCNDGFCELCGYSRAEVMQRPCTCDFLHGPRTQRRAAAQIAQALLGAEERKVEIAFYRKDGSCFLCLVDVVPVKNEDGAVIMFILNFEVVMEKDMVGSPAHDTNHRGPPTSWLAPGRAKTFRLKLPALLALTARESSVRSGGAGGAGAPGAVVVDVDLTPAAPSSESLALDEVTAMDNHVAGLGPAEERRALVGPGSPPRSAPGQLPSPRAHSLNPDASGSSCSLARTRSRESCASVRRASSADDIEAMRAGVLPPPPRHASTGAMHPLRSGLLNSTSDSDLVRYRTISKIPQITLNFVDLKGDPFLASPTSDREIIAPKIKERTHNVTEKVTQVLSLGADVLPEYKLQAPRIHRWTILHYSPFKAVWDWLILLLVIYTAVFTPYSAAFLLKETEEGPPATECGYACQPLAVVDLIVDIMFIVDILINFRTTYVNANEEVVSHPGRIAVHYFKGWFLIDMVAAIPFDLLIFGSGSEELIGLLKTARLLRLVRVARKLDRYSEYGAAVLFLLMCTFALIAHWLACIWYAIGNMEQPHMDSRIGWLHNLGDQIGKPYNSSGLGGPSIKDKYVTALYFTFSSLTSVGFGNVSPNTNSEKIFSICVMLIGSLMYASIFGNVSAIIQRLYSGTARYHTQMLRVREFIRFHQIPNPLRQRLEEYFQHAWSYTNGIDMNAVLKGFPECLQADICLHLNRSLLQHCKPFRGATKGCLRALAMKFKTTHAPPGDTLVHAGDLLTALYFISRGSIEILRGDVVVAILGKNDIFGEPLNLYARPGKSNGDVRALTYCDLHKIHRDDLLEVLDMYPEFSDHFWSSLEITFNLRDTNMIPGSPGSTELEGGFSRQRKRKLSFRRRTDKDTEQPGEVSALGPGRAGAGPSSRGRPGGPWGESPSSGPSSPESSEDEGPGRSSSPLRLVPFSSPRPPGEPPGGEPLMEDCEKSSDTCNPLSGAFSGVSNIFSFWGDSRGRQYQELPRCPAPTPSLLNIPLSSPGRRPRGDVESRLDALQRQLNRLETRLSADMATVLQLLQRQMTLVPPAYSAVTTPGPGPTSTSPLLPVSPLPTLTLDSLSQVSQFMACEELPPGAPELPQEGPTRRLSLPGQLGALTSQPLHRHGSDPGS
Chain of Cytochrome P450 2D6 (P10635 whole entry): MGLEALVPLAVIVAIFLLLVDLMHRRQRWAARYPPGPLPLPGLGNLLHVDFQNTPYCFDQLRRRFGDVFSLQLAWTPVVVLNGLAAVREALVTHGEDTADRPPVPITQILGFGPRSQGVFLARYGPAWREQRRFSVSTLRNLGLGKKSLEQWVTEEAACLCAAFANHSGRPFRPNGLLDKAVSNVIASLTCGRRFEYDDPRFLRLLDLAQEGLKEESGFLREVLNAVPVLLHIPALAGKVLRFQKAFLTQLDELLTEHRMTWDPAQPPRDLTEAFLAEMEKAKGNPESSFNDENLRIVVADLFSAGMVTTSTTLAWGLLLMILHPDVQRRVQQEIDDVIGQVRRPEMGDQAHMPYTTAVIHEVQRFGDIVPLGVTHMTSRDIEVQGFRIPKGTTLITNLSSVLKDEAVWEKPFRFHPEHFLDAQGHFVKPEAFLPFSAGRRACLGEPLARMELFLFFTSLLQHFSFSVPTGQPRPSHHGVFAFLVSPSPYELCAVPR
Chain of Cytochrome P450 3A4 (P08684 whole entry): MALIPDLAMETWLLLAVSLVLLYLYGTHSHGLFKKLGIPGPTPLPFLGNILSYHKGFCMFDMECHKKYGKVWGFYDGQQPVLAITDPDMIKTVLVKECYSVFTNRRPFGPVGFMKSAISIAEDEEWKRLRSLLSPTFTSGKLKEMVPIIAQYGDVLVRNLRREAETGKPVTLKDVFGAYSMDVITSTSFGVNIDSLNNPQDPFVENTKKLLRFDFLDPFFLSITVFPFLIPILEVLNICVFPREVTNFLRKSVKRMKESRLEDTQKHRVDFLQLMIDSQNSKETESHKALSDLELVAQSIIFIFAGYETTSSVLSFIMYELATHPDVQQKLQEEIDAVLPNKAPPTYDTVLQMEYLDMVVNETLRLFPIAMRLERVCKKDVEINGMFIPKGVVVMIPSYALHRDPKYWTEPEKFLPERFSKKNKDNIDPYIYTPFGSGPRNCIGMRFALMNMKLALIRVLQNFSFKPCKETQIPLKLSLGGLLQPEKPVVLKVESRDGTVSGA

SMILES: C[C@H]1CC2(CCN(c3ccc(C(=O)N4CCN(C5CN(c6ccc7c(c6)C(=O)N(C6CCC(=O)NC6=O)C7=O)C5)CC4)cc3)CC2)CN1c1ccc(C#N)c(Cl)c1 (stereo not given in full)
- Vdss [1]: 2.8 L/kg
- IC50 (Cytochrome P450 2D6): > 10 µM
- clearance [2]: 4.6 mL/min/kg
- IC50 (Cytochrome P450 3A4): > 10 µM
- t1/2 [3]: > 2 h
- PPB [4]: 99.1%
- t1/2 [5]: > 2 h
- Cmax [6]: 294 ng/mL
- IC50 (VCaP): 0.01 µM
- IC50 [7]: > 30 µM
